Bioassay records from PubChem.
Rows were chosen to be rich in hits. Some 1.1% of all compounds tested hit in one or more screens of this group.
PMI act hi M6P: increases human PMI activity with near-saturating mannose 6-phosphate | AID 1216 | P34949 | coupled PMI enzyme assay, resazurin fluorescence, 20 min; active compounds read high; 1 = untreated enzyme, 0 = substrate-free blank | 190,000 tested, 0.34% active | activation factor at 20 µM;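 active means activation factor of 2 or more at 20 µM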
Target sequence (P34949 whole entry, looked up): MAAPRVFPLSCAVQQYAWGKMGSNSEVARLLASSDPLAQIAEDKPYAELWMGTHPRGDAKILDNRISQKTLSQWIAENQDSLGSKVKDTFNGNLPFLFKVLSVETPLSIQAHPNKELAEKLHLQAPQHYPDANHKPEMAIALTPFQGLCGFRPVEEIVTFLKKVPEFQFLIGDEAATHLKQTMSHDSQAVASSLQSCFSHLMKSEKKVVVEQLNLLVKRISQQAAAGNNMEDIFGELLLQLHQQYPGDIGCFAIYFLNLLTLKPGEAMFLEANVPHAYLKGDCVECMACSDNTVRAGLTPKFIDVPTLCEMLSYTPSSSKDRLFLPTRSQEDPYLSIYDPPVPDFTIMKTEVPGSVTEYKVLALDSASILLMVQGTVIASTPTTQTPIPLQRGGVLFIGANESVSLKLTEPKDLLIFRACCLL
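Test system: human phosphomannose isomerase with PGI, G6PDH, diaphorase coupling enzymes; Amount: PMI at 15 ng/mL final; Reagent: Mannose-6-phosphate 1.0 mM (near-saturating) plus 0.22 mM NADP+; Timing: 20 min, room temperature; Technique: resorufin fluorescence at Ex 544/Em 590 nm; Dosing: 20 µM single dose.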
Diaph inh CS: inhibits diaphorase or chemically oxidizes, flagging diaphorase assay artifacts; inhibition, % at 20 µM; AID 1217; diaphorase resazurin-to-resorufin fluorescence, NADH, 16 min; bacterial (C. kluyveri) enzyme, not human; 190,000 tested, 0.69% active;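 active means primary screen inhibition at 20 µM above a set limit, cut at about 50% in these data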;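 further: plate controls were DMSO with full reaction for no effect and wells lacking NADH for full effect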
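System: Bacterial diaphorase enzyme (C. kluyveri) | Incubation: 16-min room-temperature incubation before reading | Benchmarks: No-NADH positive control and DMSO neutral control | Measured by: Resorufin fluorescence 544/590 nm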
Diaph act CS: diaphorase activation or chemical reduction counter-screen; Diaphorase/resazurin coupled assay, resorufin fluorescence, 16 min; active compounds read high; 1 = vehicle wells, 0 = NADH-free wells; activation factor at 20 µM; 190,000 tested, 0.005% active; AID 1229;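 active means diaphorase activity raised at least twofold by the compound at 20 µM; inactive means activation factor below 2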
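Material: Clostridium kluyveri diaphorase, purified enzyme; Quantity: enzyme 0.07 U/mL final; Medium: HEPES pH 7.4 buffer with MgCl2 and Tween 20; Dosing: single compound dose of 20 µM, 1% DMSO final; Schedule: 16 min reaction at room temperature; Measured by: red resorufin fluorescence at 544/590 nm excitation/emission.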
PMI act: activators of human phosphomannose isomerase. purified human PMI, coupled resazurin fluorescence, 20 min; active compounds read high; 1 = vehicle control, 0 substrate-free wells. activation factor at 20 µM. 190,000 tested, 0.005% active;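 active means activation factor of 2 or more at 20 µM, relative to plate controls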
G6PDH CS: counter-screen for G6PDH assay hits: L. mesenteroides G6PDH inhibition | Purified L. mesenteroides G6PDH, diaphorase/resazurin coupled fluorescence, 45 min | inhibition, % at 5 µM | 200,000 tested, 0.12% active; in the data active means inhibition above about 50%
Numbers without * were called inactive; x = no result shown.

SMILES | PMI act hi M6P | Diaph inh CS | Diaph act CS | PMI act | G6PDH CS
COC(=O)c1cccc(Cn2c(Cl)c(/C=N/Nc3ccccc3C)sc2=O)c1 | 2.5* | 17 | 0.8 | 1.5 | -5
COc1ccc(-c2cc(CNS(=O)(=O)c3ccc(F)cc3)on2)cc1 | 0.9 | 19 | 0.8 | 0.9 | 2
Cc1ccsc1C(=O)N1CCCC(CCC(=O)N2CCN(c3ccccn3)CC2)C1 (stereo not drawn) | 1 | 12 | 0.9 | 0.9 | 8
CCOC(=O)C(NCCc1ccccc1)(NC(=O)CC)C(F)(F)F (stereo not drawn) | 1.1 | 3 | 1 | 1 | -3
CCCCN(C)CCC(=O)Nc1ccc(F)c(F)c1 | 1 | 11 | 0.9 | 1 | -2
COc1ccc(C(=O)N(C)Cc2ccccc2)cc1Br | 1 | 1 | 1 | 0.9 | -4
Cc1ccc(S(=O)(=O)NC(C(=O)Oc2ccc3c(C(F)(F)F)cc(=O)oc3c2)c2ccccc2)cc1 (stereo not drawn) | 1.2 | 9 | 0.9 | 1.2 | 2
CCOCCCNC(=S)N1CCCN(c2nc3cc(C)ccc3cc2C#N)CC1 | 2.3* | 5 | 1 | 1.7 | 4
Nc1ccc(N2CCCCC2)c2nonc12 | 0.3 | 30 | 0.7 | 0.6 | 54*
CCOC(=O)Cc1csc(NC(=O)NC2(C(F)(F)F)Oc3cc(Cl)c(Cl)cc3O2)n1 | 0.5 | 47 | 0.5 | 0.4 | 51*
N=C1/C(=C/c2ccc(-c3cccc(C(=O)O)c3)o2)C(=O)N=C2SC=C(c3ccccc3)N12 | 0.7 | 54* | 0.5 | 0.9 | 2
O=C1CC(NNc2ccccc2)C(=O)N1c1ccc(N2CCCCC2)cc1 (stereo not drawn) | 2.7* | -12 | 1.1 | 1.8 | 4
CC(=O)OCCNc1cc(N2CCN(C)CC2)c2noc3c2c1C(=O)c1ccccc1-3 | 0.5 | 21 | 0.8 | 0.9 | 22
CC(=O)/C(=N\Nc1ccc(C)cc1)N1CCOCC1 | 2.6* | -1 | 1 | 1.5 | 4
COCCCNC(=S)NCCCNc1nc2cc3c(cc2cc1C#N)OCO3 | 2.1* | 13 | 0.9 | 1.4 | -35
O=C(CSC1=NCCS1)NC1CCCC1 | 1.1 | 3 | 1 | 1 | 4
CC1CCC/C(=N\Nc2ccc(Cl)c(C(=O)O)c2)C1 (stereo not drawn) | 2.1* | 8 | 0.9 | 1.7 | 17
CC1Cc2ccccc2N1S(=O)(=O)c1cccc(C(=O)N2CCN(c3ncccn3)CC2)c1 (stereo not drawn) | 1.1 | 1 | 1 | 1 | 13
CCC(O)CC(C(=O)NNc1ccccc1)C(=O)NNc1ccccc1 (stereo not drawn) | 2.8* | 0 | 1 | 1.8 | 3
O=C(CCNc1ccc(Cc2ccncc2)cc1)c1ccc([N+](=O)[O-])cc1 | 0.3 | 8 | 0.9 | 0.4 | 9
CC12CCC(C(=O)NNc3ccc([N+](=O)[O-])cc3)(CC1=O)C2(C)C (stereo not drawn) | 1.1 | 4 | 1 | 1.1 | 3
O=C(O)C1OC(Oc2cc3oc(-c4ccccc4)cc(=O)c3c(O)c2O)C(O)C(O)C1O (stereo not drawn) | 1.2 | 24 | 0.8 | 1 | 30
N#C/C(=C\c1ccco1)c1nc2ccccc2s1 | 1 | 4 | 1 | 0.9 | 11
NC(=S)n1[nH]c(-c2ccc([N+](=O)[O-])cc2)c(N=Nc2cccc([N+](=O)[O-])c2)c1=O | 1 | 79* | 0.2 | 0.9 | 0
COc1ccccc1OCC#CCNC1CCCCC1C (stereo not drawn) | 1 | 11 | 0.9 | 1.5 | 6
SMILES | PMI act hi M6P | Diaph inh CS | Diaph act CS | PMI act | G6PDH CS
COc1cc2c(cc1OC)CN(Cc1cc(=O)oc3c(C)c(C)ccc13)CC2 | 1.8 | 16 | 0.8 | 1.5 | -31
CN1C(=O)C(Cl)(Cl)C(=O)c2ccccc21 | 0.3 | 76* | 0.2 | 0.2 | 25
Cc1cccc2cc(C(c3nnnn3CC3CCCO3)N3CCc4ccccc4C3)c(=O)[nH]c12 (stereo not drawn) | 1.3 | 55* | 0.4 | 1 | 22
Cc1ccc2cc(C#N)c(NCCNC(=O)C3CCC3)nc2c1C | 0.9 | 10 | 0.9 | 1 | -4
Cc1c(NC(=O)CSc2ccccc2F)c(=O)n(-c2ccccc2)n1C | 1 | 50* | 0.5 | 0.1 | 1
CC(C)N1C(=O)CC(Nc2cccc3cccc(N)c23)C1=O (stereo not drawn) | 0.4 | 52* | 0.5 | 0.7 | 2
CCc1cc(N2CCOCC2)cc2c1[nH]c1ccccc12 | 0.3 | 53* | 0.5 | 0.4 | 29
